Assay results taken from ChEMBL document CHEMBL1121400, “Quantitative structure--activity correlations of rifamycins as inhibitors of viral RNA-directed DNA polymerase and mammalian alpha and beta DNA polymerases” (J Med Chem, 1980).

Key:
[1] = Partition coefficient (logP); settings: octanol/water
[2] = The logarithm of the reciprocal of the concentration which produces 50% inhibition of mammalian alpha DNA polymerase.
Method in brief: (§1)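 Mammalian α or β DNA polymerase in 100 µL reaction: enzyme in 50% glycerol, 1 mM DTT, 0.5 M KCl, Tris-HCl pH 7.5; Me2SO compound; cocktail with MnCl2, NaF, [3H]dGTP, poly(2'-O-methylC)·d(pG)12-18 template. Compound added first, then enzyme, then cocktail; 45 min at 37 °C. Product radioactivity, background-corrected against Me2SO controls; 50% concentration from triplicate five-dose curves, 10^-3–10^-7 M, expressed as log(1/C).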

[3] = target: Gag-Pol polyprotein (Woolly monkey sarcoma virus) (UniProt P03359); assay: Inhibition of simian sarcoma virus reverse transcriptase
Chain of Gag-Pol polyprotein (Woolly monkey sarcoma virus) (P03359 whole entry): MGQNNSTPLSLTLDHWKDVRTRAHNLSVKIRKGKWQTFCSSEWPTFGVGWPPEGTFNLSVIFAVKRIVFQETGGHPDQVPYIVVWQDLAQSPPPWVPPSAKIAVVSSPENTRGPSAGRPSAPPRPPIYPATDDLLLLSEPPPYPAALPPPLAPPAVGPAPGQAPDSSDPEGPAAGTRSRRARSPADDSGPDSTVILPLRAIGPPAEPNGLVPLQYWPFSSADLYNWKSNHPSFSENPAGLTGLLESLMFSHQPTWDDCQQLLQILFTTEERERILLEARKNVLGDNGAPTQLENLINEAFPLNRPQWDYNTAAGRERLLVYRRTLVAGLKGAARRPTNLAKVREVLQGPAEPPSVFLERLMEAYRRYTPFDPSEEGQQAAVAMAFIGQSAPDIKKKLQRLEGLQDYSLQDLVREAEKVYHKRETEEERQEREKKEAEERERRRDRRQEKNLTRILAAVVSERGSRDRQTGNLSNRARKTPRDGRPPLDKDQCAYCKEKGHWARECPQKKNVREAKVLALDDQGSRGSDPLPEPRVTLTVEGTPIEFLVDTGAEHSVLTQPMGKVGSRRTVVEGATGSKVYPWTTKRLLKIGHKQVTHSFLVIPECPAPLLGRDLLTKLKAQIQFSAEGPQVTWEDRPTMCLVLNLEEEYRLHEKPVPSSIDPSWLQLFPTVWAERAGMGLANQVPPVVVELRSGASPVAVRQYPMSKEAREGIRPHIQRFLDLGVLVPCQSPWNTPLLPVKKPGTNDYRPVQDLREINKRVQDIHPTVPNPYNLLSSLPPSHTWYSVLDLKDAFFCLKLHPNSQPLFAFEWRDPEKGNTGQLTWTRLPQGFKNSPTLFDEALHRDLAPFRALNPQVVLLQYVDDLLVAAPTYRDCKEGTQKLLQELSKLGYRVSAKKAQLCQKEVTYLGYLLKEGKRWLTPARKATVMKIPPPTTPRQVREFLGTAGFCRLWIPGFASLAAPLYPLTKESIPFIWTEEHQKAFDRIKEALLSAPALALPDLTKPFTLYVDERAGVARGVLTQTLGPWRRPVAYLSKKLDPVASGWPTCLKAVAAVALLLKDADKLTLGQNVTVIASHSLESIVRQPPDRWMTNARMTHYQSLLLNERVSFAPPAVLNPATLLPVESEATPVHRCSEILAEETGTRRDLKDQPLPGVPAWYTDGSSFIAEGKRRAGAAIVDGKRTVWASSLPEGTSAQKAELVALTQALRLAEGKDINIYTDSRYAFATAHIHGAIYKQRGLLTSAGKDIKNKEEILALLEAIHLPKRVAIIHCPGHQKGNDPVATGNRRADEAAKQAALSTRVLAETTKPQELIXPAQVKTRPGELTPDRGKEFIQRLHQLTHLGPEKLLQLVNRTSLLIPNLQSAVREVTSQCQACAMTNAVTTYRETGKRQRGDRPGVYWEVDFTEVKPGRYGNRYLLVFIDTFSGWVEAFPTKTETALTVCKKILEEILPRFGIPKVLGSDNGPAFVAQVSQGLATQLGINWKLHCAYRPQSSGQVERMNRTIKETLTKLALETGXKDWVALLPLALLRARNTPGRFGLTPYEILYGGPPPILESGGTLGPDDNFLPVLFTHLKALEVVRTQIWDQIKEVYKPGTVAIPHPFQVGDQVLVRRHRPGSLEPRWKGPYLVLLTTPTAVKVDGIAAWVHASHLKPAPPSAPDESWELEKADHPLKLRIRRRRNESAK
Method in brief: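 SSV-1 RNA-dependent DNA polymerase purified from tissue culture fluid of 71 AP1 cells. 50 µL reaction containing 20% glycerol, 1 mM DTT, BSA, Tris-HCl pH 7.5, MnCl2, KCl, NaF, [3H]dGTP and poly(2'-O-methylC)·d(pG)12-18. Compound in Me2SO is mixed with enzyme on ice for 10 min before the cocktail is added, then incubated 45 min at 37 °C. Radioactivity in product; 50% inhibitory concentration from triplicate dose–response curves spanning 10^-3 to 10^-7 M.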

[4] = target: Gag-Pol polyprotein (Woolly monkey sarcoma virus, UniProt P03359); assay: Ability to inhibit simian sarcoma virus reverse transcriptase
Chain of Gag-Pol polyprotein (P03359 642-1310 limits assumed): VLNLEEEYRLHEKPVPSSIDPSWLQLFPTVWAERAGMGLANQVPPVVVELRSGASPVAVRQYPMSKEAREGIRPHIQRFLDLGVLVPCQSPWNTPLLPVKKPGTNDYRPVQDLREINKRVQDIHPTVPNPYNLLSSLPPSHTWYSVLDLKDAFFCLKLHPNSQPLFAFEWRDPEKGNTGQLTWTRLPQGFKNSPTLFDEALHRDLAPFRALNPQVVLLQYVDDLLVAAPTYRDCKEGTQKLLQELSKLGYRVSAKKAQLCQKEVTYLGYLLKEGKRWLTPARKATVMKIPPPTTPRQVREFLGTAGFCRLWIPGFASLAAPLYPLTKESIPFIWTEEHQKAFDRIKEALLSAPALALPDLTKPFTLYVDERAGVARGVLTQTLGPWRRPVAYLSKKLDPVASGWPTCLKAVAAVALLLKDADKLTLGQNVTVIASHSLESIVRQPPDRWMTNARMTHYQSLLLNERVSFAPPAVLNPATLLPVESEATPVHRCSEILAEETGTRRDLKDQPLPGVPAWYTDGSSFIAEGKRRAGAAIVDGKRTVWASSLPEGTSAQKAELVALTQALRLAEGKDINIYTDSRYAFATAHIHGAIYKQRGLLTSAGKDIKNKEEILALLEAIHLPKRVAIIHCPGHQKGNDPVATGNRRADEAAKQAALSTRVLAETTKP
Method in brief: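 Purified SSV-1 RNA-dependent DNA polymerase from 71 AP1 culture fluids, in 20% glycerol, 1 mM dithiothreitol, 1 mg/mL BSA and 50 mM Tris-HCl pH 7.5, was held 10 min on ice with inhibitor in Me2SO. Mn2+/[3H]dGTP cocktail with poly(2'-O-methylcytidylic acid)·d(pG)12-18 template was added, then 45 min at 37 °C. Background-corrected triplicate dose series; the 50% inhibition concentration was extrapolated.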

[5] = target: DNA polymerase beta (Mus musculus, UniProt Q8K409); assay: Ability to inhibit mouse beta DNA polymerase
Method in brief: (§2)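 Enzyme in 50% glycerol, 1 mM dithiothreitol, 0.5 M KCl and 50 mM Tris-HCl pH 7.5 was premixed with inhibitor in 100% Me2SO and held on ice 10 min. Cocktail (MnCl2, KCl, NaF, BSA, [3H]dGTP, poly(2'-O-methylcytidylic acid)·d(pG)12-18) was then added. Incubation was 45 min at 37 °C.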

[6] = Ability to inhibit mouse alpha DNA polymerase; method in brief: as §2
[7] = target: DNA polymerase beta (Mus musculus) (UniProt Q8K409); assay: The logarithm of the reciprocal of the concentration which produces 50% inhibition of mammalian beta DNA polymerase.; method in brief: as §1

Row | logP ([1]; logP) | Log 1/C [2] | Log 1/C [3] | IC50 ([4]; read-out: IC50) | IC50 [6] | Log 1/C [7] | further results | SMILES
1 | 3.51 |  |  |  |  |  |  | CCCCCCN(CCCCCC)/N=C/c1cc2c3c4c(C)c(O)c2c(O)c1NC(=O)/C(C)=C\C=C\C(C)C(O)C(C)C(O)C(C)C(OC(C)=O)C(C)C(OC)/C=C/OC(C)(O4)C3=O (stereo unspecified)
2 | 0.11 | 2.64 | 2.64 | 13 µM | 0.00023 M l-1 | 2.64 | IC50 [5]: 0.00037 M l-1 | COC1/C=C/OC2(C)Oc3c(C)c(O)c4c(O)c(c(O)cc4c3C2=O)NC(=O)/C(C)=C\C=C\C(C)C(O)C(C)C(O)C(C)C(OC(C)=O)C1C (stereo unspecified)
3 | 3.81 | 4.35 | 5.26 | 5.4 µM | 0.000045 M l-1 | 4.3 | IC50 ([5]; read-out: IC50): 50 µM | COC1/C=C/OC2(C)Oc3c(C)c(O)c4c(O)c(c(/C=N/Nc5ccc([N+](=O)[O-])cc5[N+](=O)[O-])cc4c3C2=O)NC(=O)/C(C)=C\C=C\C(C)C(O)C(C)C(O)C(C)C(OC(C)=O)C1C (stereo unspecified)
4 |  |  |  | 42 µM | 0.00034 M l-1 |  | IC50 [5]: 0.00015 M l-1 | COC1/C=C/OC2(C)Oc3c(C)c(O)c4c(O)c(c(/C=N/N5CCN(C)CC5)cc4c3C2=O)NC(=O)/C(C)=C\C=C\C(C)C(O)C(C)C(O)C(C)C(OC(C)=O)C1C (stereo unspecified)
5 |  | 4.6 | 5.19 |  |  | 4.66 |  | COC1/C=C/OC2(C)Oc3c(C)c(O)c4c(O)c(c(/C=N/N5CCCCCCCCCCCCCCC5)cc4c3C2=O)NC(=O)/C(C)=C\C=C\C(C)C(O)C(C)C(O)C(C)C(OC(C)=O)C1C (stereo in doubt; 18) [listing 1 of 2 here]
6 | 0.78 | 3.12 | 3.43 |  | 0.00076 M l-1 | 2.96 | IC50 [4]: 0.00037 M l-1; IC50 [5]: 0.0011 M l-1 | COC1/C=C/OC2(C)Oc3c(C)c(O)c4c(O)c(ccc4c3C2=O)NC(=O)/C(C)=C\C=C\C(C)C(O)C(C)C(O)C(C)C(OC(C)=O)C1C (stereo unspecified)
7 | 1.55 | 3 | 4.4 | 40 µM | 0.001 M l-1 | 3 | IC50 [5]: 0.0011 M l-1 | CCN(CC)Cc1cc2c3c4c(C)c(O)c2c(O)c1NC(=O)/C(C)=C\C=C\C(C)C(O)C(C)C(O)C(C)C(OC(C)=O)C(C)C(OC)/C=C/OC(C)(O4)C3=O (stereo unspecified)
8 |  | 4.62 | 5.48 |  |  | 4.72 |  | COC1/C=C/OC2(C)Oc3c(C)c(O)c4c(O)c(c(/C=N/N5CCCCCCCCCCCC5)cc4c3C2=O)NC(=O)/C(C)=C\C=C\C(C)C(O)C(C)C(O)C(C)C(OC(C)=O)C1C (stereo in doubt; 17) [listing 1 of 2 here]
9 | 1.12 |  |  |  |  |  |  | COC1/C=C/OC2(C)Oc3c(C)c(O)c4c(O)c(c(/C=N/N5CCNCC5)cc4c3C2=O)NC(=O)/C(C)=C\C=C\C(C)C(O)C(C)C(O)C(C)C(OC(C)=O)C1C (stereo unspecified)
10 | 2.75 |  |  |  |  |  |  | COC1/C=C/OC2(C)Oc3c(C)c(O)c4c(O)c(c(/C=N/N5CCCCCC5)cc4c3C2=O)NC(=O)/C(C)=C\C=C\C(C)C(O)C(C)C(O)C(C)C(OC(C)=O)C1C (stereo unspecified)
11 | 2 | 3.78 | 4.6 | 25 µM | 0.000165 M l-1 | 4.8 | IC50 ([5]; read-out: IC50): 16 µM | COC1/C=C/OC2(C)Oc3c(C)c(O)c4c(O)c(c(/C=N/N5CCN(N)CC5)cc4c3C2=O)NC(=O)/C(C)=C\C=C\C(C)C(O)C(C)C(O)C(C)C(OC(C)=O)C1C (stereo unspecified)
12 |  |  |  |  |  |  | logP [1]: 5.55 | COC1/C=C/OC2(C)Oc3c(C)c(O)c4c(O)c(c(/C=N/N5CCCCCCCCCCCCCCC5)cc4c3C2=O)NC(=O)/C(C)=C\C=C\C(C)C(O)C(C)C(O)C(C)C(OC(C)=O)C1C (stereo in doubt; 31)
13 | 6.05 |  |  | 6.5 µM | 0.000025 M l-1 |  | IC50 ([5]; read-out: IC50): 22 µM | COC1/C=C/OC2(C)Oc3c(C)c(O)c4c(O)c(c(/C=N/N5CCCCCCCCCCCCCCC5)cc4c3C2=O)NC(=O)/C(C)=C\C=C\C(C)C(O)C(C)C(O)C(C)C(OC(C)=O)C1C (stereo in doubt; 18) [listing 2 of 2 here]
14 |  |  |  | 3.2 µM | 0.000024 M l-1 |  | logP [1]: 3.62; IC50 ([5]; read-out: IC50): 7.4 µM | CCCCCCCCN(CCCCCCCC)/N=C/c1cc2c3c4c(C)c(O)c2c(O)c1NC(=O)/C(C)=C\C=C\C(C)C(O)C(C)C(O)C(C)C(OC(C)=O)C(C)C(OC)/C=C/OC(C)(O4)C3=O (stereo in doubt; 8) [listing 1 of 2 here]
15 | 0.13 | 2.99 | 2.99 | 17 µM | 0.000102 M l-1 | 2.99 | IC50 [5]: 0.000104 M l-1 | COC1/C=C/OC2(C)Oc3c(C)c(O)c4c(O)c(c(C=O)cc4c3C2=O)NC(=O)/C(C)=C\C=C\C(C)C(O)C(C)C(O)C(C)C(OC(C)=O)C1C (stereo unspecified)
16 | 3.34 | 3.85 | 5 | 10 µM | 0.00014 M l-1 | 3.92 | IC50 [5]: 0.00012 M l-1 | COc1cccc(CN2CCN(/N=C/c3cc4c5c6c(C)c(O)c4c(O)c3NC(=O)/C(C)=C\C=C\C(C)C(O)C(C)C(O)C(C)C(OC(C)=O)C(C)C(OC)/C=C/OC(C)(O6)C5=O)CC2)c1 (stereo unspecified)
17 |  |  |  |  |  |  | logP [1]: 4.65 | COC1/C=C/OC2(C)Oc3c(C)c(O)c4c(O)c(c(/C=N/N5CCCCCCCCCCCC5)cc4c3C2=O)NC(=O)/C(C)=C\C=C\C(C)C(O)C(C)C(O)C(C)C(OC(C)=O)C1C (stereo in doubt; 30)
18 | 3.45 |  |  |  |  |  |  | COC1/C=C/OC2(C)Oc3c(C)c(O)c4c(O)c(c(/C=N/N5CCCCCCCC5)cc4c3C2=O)NC(=O)/C(C)=C\C=C\C(C)C(O)C(C)C(O)C(C)C(OC(C)=O)C1C (stereo unspecified)
19 | -0.29 |  |  |  |  |  |  | NN1CCNCC1
20 | 3.6 |  |  |  |  |  |  | CCCCCCCCN(CCCCCCCC)/N=C/c1cc2c3c4c(C)c(O)c2c(O)c1NC(=O)/C(C)=C\C=C\C(C)C(O)C(C)C(O)C(C)C(OC(C)=O)C(C)C(OC)/C=C/OC(C)(O4)C3=O (stereo in doubt; 35)
21 | 4.75 |  |  | 3.3 µM | 0.000024 M l-1 |  | IC50 ([5]; read-out: IC50): 19 µM | COC1/C=C/OC2(C)Oc3c(C)c(O)c4c(O)c(c(/C=N/N5CCCCCCCCCCCC5)cc4c3C2=O)NC(=O)/C(C)=C\C=C\C(C)C(O)C(C)C(O)C(C)C(OC(C)=O)C1C (stereo in doubt; 17) [listing 2 of 2 here]
22 |  | 4.62 | 5.49 |  |  | 5.13 |  | CCCCCCCCN(CCCCCCCC)/N=C/c1cc2c3c4c(C)c(O)c2c(O)c1NC(=O)/C(C)=C\C=C\C(C)C(O)C(C)C(O)C(C)C(OC(C)=O)C(C)C(OC)/C=C/OC(C)(O4)C3=O (stereo in doubt; 8) [listing 2 of 2 here]
23 | 3.36 |  |  |  |  |  |  | COC1/C=C/OC2(C)Oc3c(C)c(O)c4c(O)c(c(/C=N/N5CCN(Cc6ccccc6)CC5)cc4c3C2=O)NC(=O)/C(C)=C\C=C\C(C)C(O)C(C)C(O)C(C)C(OC(C)=O)C1C (stereo unspecified)
24 | 3.1 |  |  |  |  |  |  | COC1/C=C/OC2(C)Oc3c(C)c(O)c4c(O)c(c(/C=N/N5CCCCCCC5)cc4c3C2=O)NC(=O)/C(C)=C\C=C\C(C)C(O)C(C)C(O)C(C)C(OC(C)=O)C1C (stereo unspecified)
25 | 2.35 |  |  |  |  |  |  | COC1/C=C/OC2(C)Oc3c(C)c(O)c4c(O)c(c(/C=N/N5CCCCC5)cc4c3C2=O)NC(=O)/C(C)=C\C=C\C(C)C(O)C(C)C(O)C(C)C(OC(C)=O)C1C (stereo unspecified)
26 | 3.66 |  |  |  |  |  |  | CCCCN(CCCC)/N=C/c1cc2c3c4c(C)c(O)c2c(O)c1NC(=O)/C(C)=C\C=C\C(C)C(O)C(C)C(O)C(C)C(OC(C)=O)C(C)C(OC)/C=C/OC(C)(O4)C3=O (stereo unspecified)
27 | 6.3 |  |  |  |  |  |  | COC1/C=C/OC2(C)Oc3c(C)c(O)c4c(O)c(c(/C=N/N5C(C)CC(Cc6ccccc6)CC5C)cc4c3C2=O)NC(=O)/C(C)=C\C=C\C(C)C(O)C(C)C(O)C(C)C(OC(C)=O)C1C (stereo unspecified)
